Screening results deposited in PubChem by several laboratories.
MEX-5 binding = MEX-5 zinc finger RNA-binding disruptors – biochemical, C. elegans, fluorescence polarization, MLPCN library, primary screen. Zinc finger protein mex-5 (Caenorhabditis elegans), Q9XUB2. MEX-5/FITC-TCR2 RNA binding; active compounds read low. activity score (negative = inhibition of binding), % at 10 µM. hit rate 0.38% among 300,000. AID 1832, 2009;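 active means inhibition past about -25% in most replicates, and total fluorescence under double the plate's negative control median, limit read from the data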;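 further: 0% = DMSO and -100% = 5 µM competing unlabeled TCR2 RNA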
EBV gp42 block = Epstein-Barr virus gp42 inhibitors, primary screen, biochemical, uHTS, fluorescence polarization; Glycoprotein 42 (Epstein-Barr virus (strain AG876)), Q1HVG2; Fluorescence polarization binding assay, mP read-out; inhibition, % (tested at 21.74 µM); hit rate 0.42% among 220,000; AID 1085, 2008; in the data active means inhibition above about 50%
Keap1-Nrf2 PPI = Keap1-Nrf2 protein-protein interaction inhibitors, primary screen, biochemical, fluorescence polarization, single point | inhibition, % at 9.4 µM | Keap1 Kelch-Nrf2 peptide fluorescence polarization, 1536-well | Kelch-like ECH-associated protein 1 (Homo sapiens), Q14145 | hit rate 0.15% among 340,000; in the data active means inhibition above about 12%;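 further: human Keap1 Kelch domain with fluorescein labeled Nrf2 9mer peptide probe; 0% = neutral control wells and 100% = peptide positive control; higher means more block of Keap1 binding to Nrf2 peptide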
GRK2 aptamer HTS = compounds blocking aptamer binding on GRK2 – biochemical, human GRK2, bead flow cytometry, HTS, primary screen. AID 488847, 2010. inhibition of aptamer binding, % at 10 µM. hit rate 0.59% among 330,000. Beta-adrenergic receptor kinase 1 (Homo sapiens), P25098. FAM-aptamer displacement from GRK2;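 active means inhibition of aptamer binding above 40%, roughly 3 SD of noise, on plates passing a quality check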;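 further: median bead fluorescence of bound FAM aptamer so fluorescent compounds give negative values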
Target sequence (P25098 whole entry, looked up): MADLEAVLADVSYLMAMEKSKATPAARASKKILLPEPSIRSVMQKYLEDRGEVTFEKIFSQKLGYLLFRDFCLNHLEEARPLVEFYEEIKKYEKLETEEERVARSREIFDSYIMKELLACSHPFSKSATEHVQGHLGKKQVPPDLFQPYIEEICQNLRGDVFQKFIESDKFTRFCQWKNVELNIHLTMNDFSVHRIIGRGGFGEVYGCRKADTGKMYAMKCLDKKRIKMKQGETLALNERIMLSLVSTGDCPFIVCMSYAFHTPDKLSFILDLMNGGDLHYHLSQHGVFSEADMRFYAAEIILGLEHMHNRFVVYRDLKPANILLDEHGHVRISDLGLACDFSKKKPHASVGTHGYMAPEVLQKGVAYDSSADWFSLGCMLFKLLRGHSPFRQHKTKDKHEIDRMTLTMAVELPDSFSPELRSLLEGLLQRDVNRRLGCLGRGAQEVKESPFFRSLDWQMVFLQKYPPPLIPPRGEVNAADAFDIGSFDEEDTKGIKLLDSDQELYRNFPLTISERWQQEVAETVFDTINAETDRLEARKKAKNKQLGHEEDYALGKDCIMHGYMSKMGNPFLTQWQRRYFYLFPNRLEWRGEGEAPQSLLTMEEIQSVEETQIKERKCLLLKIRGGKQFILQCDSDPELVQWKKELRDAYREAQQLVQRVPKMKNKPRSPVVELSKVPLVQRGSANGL
T cell modulator = modulators of CD8 T cell-vesicle binding, primary screen, mouse 2C CD8+ T cells, flow cytometry | hit rate 0.068% among 330,000 | 2C CD8+ T cell-vesicle binding; active compounds read low | response (vesicle binding), % at 7 µM | AID 2052, 2009;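 active means response, share of CD8 T cells binding vesicles, and their 90th percentile fluorescence all below set limits, cut at about 80% in these data, passing the limit was not always enough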;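 further: values below 100% mean blocked vesicle binding to the CD8+ T cells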
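Read-out – percent CD8+ FL2 mean versus row control · System – murine 2C transgenic CD8+ T lymphocytes · Times – 1.5 h cell–vesicle binding at 37 °C, then 20 min icy labelling · Control set – naked vesicles low, QL9 vesicles with vehicle high · Detection – cytometric PE anti-B7-1 and Alexa647 anti-CD8 signals after 1% paraformaldehyde fixation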
LANA DNA inh = inhibitors of KSHV C-LANA binding to DNA, primary screen, biochemical, fluorescence polarization, FAM-LBS DNA, MBP-C-LANA, single point; Kaposi's sarcoma herpesvirus LANA C-terminal domain (residues 932-1162) DNA binding; inhibition, % at 9 µM; hit rate 0.078% among 340,000;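 active means highest replicate inhibition at or above 60% at 9 µM, even if other replicates fall short; inactive means all replicates below 60% inhibition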;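 further: 0% = neutral control wells and 100% = 4 µM acridine orange control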
GRK2 inh confirm = GRK2 aptamer-displacing inhibitors, retest, confirmation, biochemical, cherry pick 1, bead flow cytometry; AID 504451, 2011; hit rate 4% among 2,000; aptamer displacement, % at 10 µM; shares compounds with GRK2 aptamer HTS; bead-bound GRK2, FAM-aptamer displacement;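 active means aptamer displacement above 40%, near three times the noise of non-fluorescent compounds, on plates passing quality checks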;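 further: negative values mostly reflect intrinsic compound fluorescence rather than true enhancement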
Aptamer quench 1 = counter-screen for GRK2 aptamer inhibitors: fluorescent aptamer quenchers. shares compounds with GRK2 aptamer HTS. AID 504521. fluorescence change (kMESF span), kMESF (no concentration beside the values). Fluorescent RNA aptamer beads, quenching, flow cytometry; active compounds read high. 110 tested, under 10 active;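 active means compounds whose bead fluorescence drops by more than 37 kMESF across the dose range, marking them as dye quenchers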
Aptamer quench SP = counter-screen for GRK2 aptamer inhibitors: fluorescent aptamer quenchers; shares compounds with GRK2 aptamer HTS; Carboxyfluorescein RNA aptamer on beads, flow cytometry quenching; active compounds read low; fluorescence response (% of DMSO), % at 10 µM; 2,000 tested, under 10 active; AID 504580;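 active means compounds that quench the bead-bound fluorescent RNA probe, cutting fluorescence to under half of the solvent control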;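 further: counterscreen run without GRK2 so only probe quenching by compound is measured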
GRK2 confirm 2 = GRK2 aptamer-displacing inhibitors, hit retest, confirmation, biochemical, cherry pick 2, bead flow cytometry. shares compounds with GRK2 aptamer HTS. bead-bound GRK2, FAM-aptamer displacement. inhibition of aptamer binding, % at 10 µM. 360 tested, under 10 active. AID 504782, 2011;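 active means inhibition of aptamer binding above 40%, about triple the noise seen with nonglowing compounds, on plates passing quality control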;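 further: negative values mostly come from compounds that fluoresce themselves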
FAM quench SP = aptamer fluorescence quenching in GRK2 counter-screen; shares compounds with GRK2 aptamer HTS; carboxyfluorescein RNA aptamer beads, flow cytometry quenching; active compounds read low; fluorescence response vs DMSO, % at 10 µM; 360 tested, under 10 active; AID 588494;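 active means response vs DMSO under 50%, meaning signal dropped by over half, treated as fluorescence quencher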;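 further: labelled aptamer on streptavidin beads without GRK2 as a quench counter-screen; 100% = bead fluorescence of DMSO wells and lower means quenching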
The depositor's hits bear a star; i = inactive; x = no result given. Only some compounds are listed: those with a hit (about 1.3% of all), similar ones and a draw of the others.

SMILES | MEX-5 binding | EBV gp42 block | Keap1-Nrf2 PPI | GRK2 aptamer HTS | T cell modulator | LANA DNA inh | GRK2 inh confirm | Aptamer quench SP | others
Cc1c(Br)cnn1C(C)C(=O)N1CCN(c2ccccc2F)CC1 (stereo unspecified) | x | x | -2.9 | 1.0 | 393.5 | 1.2 | x | x
O=C1[C@@H]2Cc3c([nH]c4ccccc34)C(c3cccc(Br)c3)N2C(=O)CN1C1CCN(Cc2ccccc2)CC1 (stereo partly specified) | 3.1 | x | -6.0 | 0.0 | 200.6 | -3.6 | -4.5 | 99.7
O=C(Cc1ccc(NC(=O)C2CCCN(C(=O)C3CCCC3)C2)cc1)Nc1ccc(C(=O)N2CCOCC2)cc1 (stereo unspecified) | x | x | -2.5 | x | x | -2.5 | x | x
Cc1nn(Cc2c(F)c(F)c(F)c(F)c2F)c(C)c1NC(=O)c1ccc(COc2ccccc2Cl)cc1 | -0.2 | -27.2 | 3.7 | x | x | 1.2 | x | x
O=C1[C@@H]2Cc3c([nH]c4ccccc34)C(c3ccccc3)N2C(=O)CN1C1CCN(Cc2ccccc2)CC1 (stereo partly specified) | 0.8 | x | -7.2 | 0.0 | 170.6 | -1.9 | -1.7 | 111.9
CC(C)CCNC1=CC(=O)CC(c2ccccc2)C1 (stereo unspecified) | 0.4 | -3.4 | 5.7 | 1.0 | 318.1 | -2.4 | x | x
COc1cccc(NC(=O)CN2C(=O)COc3ccc(S(=O)(=O)N4CCOCC4)cc32)c1 | -1.1 | x | -2.1 | 3.0 | 269.0 | -0.3 | x | x
CN1C2C=C3C(C#N)=C(N)C(C#N)(C#N)[C@@H](c4cccs4)C3C1CC2 (stereo partly specified) | -11.3 | -2.3 | -4.5 | 2.0 | 247.6 | 3.5 | x | x
Cc1ccccc1C(=O)Nc1cccc(NC(=O)c2ncn[nH]2)c1 | 3.7 | -4.9 | -1.1 | 99.0* | 185.3 | -1.2 | 16.4 | 97.9
Cc1cc2ccccc2n1CCNC(=O)c1ccccc1 | x | 8.1 | 3.5 | 100.0* | 50.3 | -2.9 | 29.5 | 102.1 | Aptamer quench 1=-1.8
CCC(=O)Nc1ccc(C(=O)COC(=O)Cc2ccsc2)cc1 | x | x | -6.6 | 48.0* | 200.9 | 1.2 | -5.3 | 98.4
COc1cc(/C=C2\CCCc3c2nc2ccccc2c3C(=O)O)cc(OC)c1O | -10.8 | -6.0 | -1.4 | 0.0 | 472.3 | -0.7 | x | x
COc1ccc(C2C3C=CCC(c4cccc(-c5ccc(C)cc5)c4)C3C(=O)N2Cc2ccccc2)cc1Cl (stereo unspecified) | 0.0 | -18.0 | -1.7 | 3.0 | 574.5 | -2.3 | -2.8 | 96.6
CC1CCc2c(sc3nc(CN4CCOCC4)nc(Sc4ccccc4)c23)C1 (stereo unspecified) | -1.0 | -14.9 | -5.4 | 3.0 | 236.0 | -0.5 | x | x
COc1ccc(C(=O)Nc2c(O)ccc3ccccc23)cc1 | -1.7 | x | -7.1 | 98.0* | 328.8 | 0.4 | -3.5 | 95.1
CCOC(=O)C1=C(N)N(c2ccccc2Oc2ccccc2)C(=O)C1 | 1.5 | -1.1 | -4.6 | 0.0 | 262.6 | -1.1 | x | x
O=C1CN(C(=O)COC(=O)[C@@H]2CCCN2S(=O)(=O)c2ccc(Cl)cc2)c2ccccc2N1 | x | x | 0.7 | 1.0 | 464.1 | -1.4 | x | x
COCCN(C(=O)c1ccccc1Oc1ccccc1)c1c(N)n(CC(C)C)c(=O)[nH]c1=O | x | x | 1.4 | 41.0* | 293.9 | 0.8 | 0.4 | 97.8
O=C(CCNS(=O)(=O)c1ccc(Br)cc1)NC1CCCCC1 | 1.6 | -14.8 | -3.3 | 0.0 | i | -1.0 | x | x
CC(=O)Nc1ccc(NC(=O)c2ccco2)cc1 | 1.0 | -22.2 | 6.0 | 6.0 | 398.8 | -1.1 | x | x
COc1ccccc1-c1ccc(Nc2cccc(C(C)=O)c2)nn1 | -0.8 | -2.1 | -3.3 | 2.0 | 433.0 | -1.3 | -7.8 | 103.3
CC(C)Cn1c(SCC(=O)N(C)C2CCS(=O)(=O)C2)nc2cc(Cl)ccc2c1=O (stereo unspecified) | -3.1 | x | 0.1 | 0.0 | 283.4 | 0.3 | x | x
Cc1cccn2c(=O)c3cc(C#N)c(=NC(=O)c4ccncc4)n(CCCOC(C)C)c3nc12 | 32.2 | 37.4 | 0.2 | 0.0 | 867.3 | -1.7 | x | x
Cc1oc(-c2ccc(F)cc2)nc1CN(Cc1ccccn1)CC1CCCO1 (stereo unspecified) | -4.2 | 7.3 | 1.7 | 0.0 | 151.2 | 2.5 | x | x
O=CN1CCN(C(=O)c2cccc([N+](=O)[O-])c2)CC1 | -0.6 | x | 0.9 | x | 245.1 | -0.4 | x | x
SMILES | MEX-5 binding | EBV gp42 block | Keap1-Nrf2 PPI | GRK2 aptamer HTS | T cell modulator | LANA DNA inh | GRK2 inh confirm | Aptamer quench SP | others
Cc1c(N2CCCC2)cc2c(c1N)C(C)(C)CC2(C)C | 1.1 | x | -0.5 | 0.0 | 444.9 | -1.2 | x | x
CCOC(=O)/C(C#N)=c1/s/c(=C2\C=Cc3ccccc3N2CC)c(=O)n1CC | -2.3 | -7.6 | -3.8 | 65.0* | 200.4 | -0.1 | -20.4 | 100.7
Cc1ccc(C(=O)Nn2cnnc2)cc1[N+](=O)[O-] | 1.7 | x | -3.0 | 47.0* | 51.4 | 0.1 | 0.4 | 101.2
COc1ccc(NC(=S)NCc2cccs2)cc1 | -1.1 | -15.6 | 2.0 | 62.0* | 198.3 | 3.5 | -0.3 | 109.6
COc1ccccc1CNC(=O)c1cccc(NC(=O)c2ccccc2)c1 | 2.0 | -4.7 | 0.4 | 1.0 | 366.2 | 0.7 | -2.0 | 94.6
COc1ccc(-c2cc(=O)oc3c(C)c(OCC(=O)NCC4CCC(C(=O)O)CC4)ccc23)cc1 (stereo unspecified) | -0.5 | x | 1.1 | 2.0 | 574.8 | 0.6 | x | x
Cc1ccccc1-n1c(SCc2c(C)noc2C)nnc1-c1ccncc1 | 3.1 | -15.6 | -5.8 | 0.0 | 303.4 | 0.8 | x | x
CCN1CCN(CC(=O)N2N=CCC2c2ccccc2)CC1 (stereo unspecified) | 0.9 | 1.1 | 0.0 | 100.0* | 408.2 | 1.7 | -0.1 | 100.4
CSC1=NSC2=NC(=O)/C(=C\c3cccs3)C(=N)N12 | 1.2 | 1.6 | -0.4 | 4.0 | 106.5 | 1.4 | x | x
Cc1ccc(NC(=O)CC(C)S(=O)(=O)c2ccc3c(c2)NC(=O)CO3)c(Cl)c1 (stereo unspecified) | 3.0 | x | 0.6 | 0.0 | 213.3 | -1.2 | x | x | GRK2 confirm 2=-39.8;FAM quench SP=102.0
